proKLK7 act: activators of human kallikrein-7 zymogen | 370,000 compounds, 0.9% hits | AID 652039 | activation, % at 7 µM | purified proKLK7, EDANS-DABCYL substrate fluorescence; 100% is mature enzyme control, 0% vehicle | P49862;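 active = activation above the mean of all tested compounds plus 3 SD, computed per campaign excluding outliers beyond control limits, cut at about 13% in these data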
Target sequence (P49862 whole entry, looked up): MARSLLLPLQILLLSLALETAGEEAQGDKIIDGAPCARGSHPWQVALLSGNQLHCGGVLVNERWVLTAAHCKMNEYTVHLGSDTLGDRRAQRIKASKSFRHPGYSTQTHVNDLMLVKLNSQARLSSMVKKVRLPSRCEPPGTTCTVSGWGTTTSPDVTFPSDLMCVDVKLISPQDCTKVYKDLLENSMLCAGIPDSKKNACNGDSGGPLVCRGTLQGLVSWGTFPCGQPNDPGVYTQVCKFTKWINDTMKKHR
DDE Tn6 FP inh: inhibitors of Tn6 peptide binding to human fibrin DD(E). P02675. Fibrin DD(E) TRITC-Tn6 fluorescence polarization displacement. inhibition, % at 8.3 µM. 370,000 compounds, 0.21% hits. AID 720509;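 active = inhibition above a per-campaign cutoff: mean of compounds within control limits plus 3 SD, cut at about 15% in these data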;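 also: 0% = median of all compound wells on the plate and 100% = blocking peptide control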
NRP1-CendR mod: NRP-1/CendR interaction modulation | O14786 | FAM-RPARPAR peptide binding to NRP-1, fluorescence polarization | inhibition, % at 25 µM | 360,000 compounds, 0.85% hits | AID 602438;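 active = inhibition or corrected inhibition above about 18%, plus a signal ratio from 0.5 to 1.5, limit read from the data, passing the limit was not always enough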
CRFR2-BP antag: CRF-BP/CRF-R2 complex antagonism; HEK293 CRF-R2/CRF-BP, CRF-induced calcium fluorescence; inhibition, % at 11.8 µM; 350,000 compounds, 0.59% hits;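 active = inhibition of the ligand-induced calcium signal above about 50% at the single tested concentration, limit read from the data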
CRFR2-BP ag: agonists of human CRF-binding protein/CRF-R2 receptor complex; HEK293 CRF-R2/CRF-BP, calcium dye fluorescence (FLIPR); percent of saturating CRF peptide response; activation, % at 13.2 µM; 350,000 compounds, 0.46% hits; AID 588473;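 active = activation of at least 50%, plus an integration ratio under a set limit after plate pattern correction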;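 also: plate controls were neutral control wells without compound for no effect and CRF at EC100 for full effect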
Tn7 DDE FP: DD(E)-Tn7 binding inhibition, primary FP screen; P02675; 370,000 compounds, 0.13% hits; inhibition, % at 8.3 µM; AID 720508; FP displacement of FITC-Tn7 peptide from fibrin DD(E); 0% = median of compound wells per plate;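 active = inhibition above the mean of compounds falling within the control limits plus 3 SD of them, cut at about 14% in these data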;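 also: 0% = plate median of compound wells and 100% = 10 µM Aha-Tn7 peptide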
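System: human fibrin DD(E); quantity: Fibrin-DD(E) at 2 µM final; also added: fluorescent Tn7 probe at 0.1 µM; compound dosing: single nominal test concentration of 8.3 µM per compound; schedule: 10 min preincubation, 3 h with tracer, room temperature; detection: fluorescence polarization of the labelled Tn7 tracer; repeats: one replicate per compound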
Tn6 DDE ctr: counter-screen hit for Tn6 peptide-fibrin DD(E) binding disruption; 680 compounds, 2% hits; TRITC-Tn6 fluorescence polarization displacement; 0% = median of compound wells, not DMSO; AID 720621; shares compounds with DDE Tn6 FP inh; inhibition, % at 8.3 µM;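 active = inhibition above the mean of test compounds lying between the control limits plus 3 SD of those, cut at about 14% in these data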;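 also: 0% = median of compound wells and 100% = wells with Aha-Tn7 blocking peptide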
Tn6 DDE conf: DD(E)-Tn6 binding inhibition, FP confirmation; inhibition, % at 8.3 µM; AID 720631; 680 compounds, 10% hits; shares compounds with DDE Tn6 FP inh; FP displacement of TRITC-Tn6 peptide from DD(E); 0% = per-plate median of test wells;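 active = inhibition above the mean of compounds lying within the control limits plus 3 SD, cut at about 16% in these data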;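 also: 100% = high control wells holding a competing inhibitor peptide at 10 µM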
The depositor's hits bear a star; nt = no result shown. Rows were chosen to be rich in hits. Some 2.9% of all compounds tested hit in one or more screens of this group.

SMILES | proKLK7 act | DDE Tn6 FP inh | NRP1-CendR mod | CRFR2-BP antag | CRFR2-BP ag | Tn7 DDE FP | Tn6 DDE ctr | Tn6 DDE conf
Nc1ccc(O)c2c1C(=O)c1ccccc1C2=O | 0 | 130* | 34* | 1 | 4 | 2 | 8 | 102*
CCC(C)(C(=O)NC1CCCC1)N(Cc1cccs1)C(=O)Cc1cccs1 (stereo not drawn) | 0 | 6 | 19 | -6 | -1 | -2 | nt | nt
CC(=O)c1cc(C)ccc1OC(=O)c1ccncc1 | 0 | 3 | 1 | 11 | -3 | -4 | nt | nt
O=c1nc2n(Cc3ccccc3)c3ccccc3cc-2c(=O)[nH]1 | 8 | 5 | nt | nt | nt | -7 | nt | nt
N#Cc1ccc(Cn2nnc(-c3ccc(N4CCOCC4)cc3)n2)cc1 | 0 | 9 | nt | nt | nt | 6 | nt | nt
CN(C)/C=C1\SC(=S)N(c2ccc(Br)cc2)C1=O | 0 | 36* | -188 | 2 | -1 | 7 | 4 | 32*
CCSc1nnc(NC(=O)C(C)(C(F)(F)F)C(F)(F)F)s1 | 0 | -1 | 5 | 49 | 20 | -3 | nt | nt
O=C(CSc1ccc(Br)c2cccc(Cl)c12)Nc1ccc(S(=O)(=O)Nc2nccs2)cc1 | 0 | 27* | -6 | -35 | 0 | -1 | 5 | 0
Cc1ccc(S(=O)(=O)N2CCOCC2)cc1C(=O)NCc1cccs1 | 0 | -7 | 0 | 4 | -1 | 4 | nt | nt
CCCCOc1ccc2ccccc2c1C=O | 0 | 0 | -9 | 1 | 0 | 1 | nt | nt
C[C@@H](/C=C/C(=O)OC(C)(C)C)Sc1ccc(C(C)(C)C)cc1 | -1 | -2 | nt | nt | nt | -4 | nt | nt
Cc1cc2cc(CNC(=O)Nc3ccc(Cl)c(Cl)c3)ccc2n1C | -1 | 96* | 19* | -5 | 0 | -12 | 0 | 35*
COC(=O)[C@]12C[C@H](CC(=O)N3CCN(C(=O)c4ccco4)CC3)C(=O)N(CCc3ccc(OC)c(OC)c3)C1=C[C@H](C(C)(C)C)O[C@@H]2C | 0 | 5 | nt | nt | nt | 1 | nt | nt
Fc1ccc2nc(C3CCCCN3Cc3nc(CC4CC4)no3)[nH]c2c1 (stereo not drawn) | 0 | 16* | 8 | 2 | 1 | 1 | 2 | -5
CCOC(=O)c1sc(N(Cc2ccccc2)C(=O)COC(=O)c2ccc(O)cc2)nc1C | 0 | 27* | 0 | 1 | 2 | 6 | 9 | -3
NS(=O)(=O)c1ccc(N2CCN(C(=O)C3COc4ccccc4O3)CC2)nc1 (stereo not drawn) | 0 | 18* | 8 | -7 | -1 | 0 | 2 | -5
CCOc1ccc(S(=O)(=O)N(CC(=O)NCc2cccnc2)c2ccc(F)cc2)cc1 | 1 | 18* | 14 | -10 | 0 | 3 | -3 | -3
COc1ccc(CCN2CC(C(=O)OCC(=O)c3c(N)n(CC(C)C)c(=O)n(C)c3=O)CC2=O)cc1OC (stereo not drawn) | 0 | 44* | 8 | 7 | -2 | 1 | 4 | -4
CC(C)(CNC(=O)c1ccc(Br)o1)N1CCOCC1 | 0 | 10 | 5 | 4 | 1 | 1 | nt | nt
COC(=O)c1cc2c(c3c4cc(F)ccc4n(S(=O)(=O)c4cccc(C)c4)c13)C(=O)N(Cc1ccc(C(F)(F)F)cc1)C2 | 1 | -1 | nt | nt | nt | -2 | nt | nt
Oc1ccc(C[C@H]2CNC(=S)N2CC2CCCN2C[C@H](Cc2ccc(O)cc2)N2C[C@H](Cc3ccc(O)cc3)N(CC3CCCCCC3)C2=S)cc1 (stereo partly drawn) | 0 | 31* | 3 | -11 | 0 | 8 | -2 | -1
Cc1ccc(S(=O)(=O)N2CCCC2C(c2ccccc2O)c2cn(C)c3ccccc23)cc1 (stereo not drawn) | 0 | -3 | nt | nt | nt | 4 | nt | nt
COc1ccc(CNc2ncnc3cc(Cl)ccc23)cc1OC | 0 | 16* | -5 | 3 | -1 | 3 | -9 | -6
CCn1c(=O)c(=O)[nH]c2cc(C(=O)NC3CCCc4ccccc43)ccc21 (stereo not drawn) | 1 | 18* | -12 | 1 | -1 | 10 | -1 | -2
C=CCNc1ccc2c(c1)OC[C@H](Cc1ccccc1)NS2(=O)=O | 0 | -4 | nt | nt | nt | 1 | nt | nt
SMILES | proKLK7 act | DDE Tn6 FP inh | NRP1-CendR mod | CRFR2-BP antag | CRFR2-BP ag | Tn7 DDE FP | Tn6 DDE ctr | Tn6 DDE conf
CCOc1ccc(/C=N/n2c(-c3n[nH]c4c3CCC4)n[nH]c2=S)cc1 | 1 | -4 | nt | nt | nt | -7 | nt | nt
COc1cc(N)c2ncccc2c1Br | 0 | 19* | 12 | -10 | 2 | 6 | 1 | -1
Cc1c(Cc2ccccc2)c(=O)oc2cc(OCC(=O)N3CCC(C(N)=O)CC3)ccc12 | 2 | 18* | -7 | -17 | 2 | 5 | 1 | 2
COC(=O)C1=C(N)Oc2cc(N(C)C)ccc2C1c1ccccc1OC (stereo not drawn) | -3 | 36* | -46 | 0 | 2 | 7 | 7 | -9
CCc1ccc(CCNC(=O)OC2CC3CC2[C@H]2CCCCN2[C@H]3C)cc1 (stereo partly drawn) | 0 | 0 | nt | nt | nt | -1 | nt | nt
CCS(=O)(=O)Nc1cccc(-c2nc3cccnc3s2)c1 | -1 | -3 | -10 | -13 | -1 | 2 | nt | nt
CCCC[C@@H]1C(=O)N2N=C(c3ccccc3)c3ccccc3[C@H]2N2N=C(c3ccccc3)c3ccccc3[C@@H]12 | -2 | 0 | nt | nt | nt | -2 | nt | nt
COc1ccc(OC)c(-c2nnc(SCC(=O)N3CCOCC3)o2)c1 | 0 | 19* | -3 | 3 | 0 | 2 | 7 | -3
COc1cccc(C(=O)Nc2cc(=O)n(C)c(=O)n2C)c1 | 0 | 2 | 4 | 8 | -1 | -7 | nt | nt
O=C1NC(c2ccc(Cl)c([N+](=O)[O-])c2)Nc2ccccc21 (stereo not drawn) | 0 | 1 | -9 | -15 | 3 | -1 | nt | nt
CC(=O)NCc1ccc(S(=O)(=O)NC(C(=O)O)C(C)C)cc1 (stereo not drawn) | 0 | 16* | -6 | -11 | 0 | 8 | -6 | -10
O=C(Cn1c(=O)[nH]c2ccsc2c1=O)N1CCN(c2ccc(F)cc2)CC1 | 0 | 16* | nt | -30 | 0 | 1 | 2 | -3
COc1ccc(C(=O)N(C)Cc2ccc(C)o2)cc1OC1CCN(C(C)=O)CC1 | 0 | 16* | 0 | -13 | 3 | -5 | 9 | 6

Screening results from PubChem BioAssay.
